{"source": "ChEMBL document CHEMBL5724801", "about": "“EUbOPEN Chemogenomics Library - Multiplex” (2024)", "key": {"Fibroblast": {"tested_on": "Fibroblast", "assay": "Multiplex assay against human fibroblast", "assay_type": "toxicity, cell-based", "outline": "(§1)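 Per cents of healthy-nucleus cells form the tubulin, mitochondrial-mass and membrane-permeability phenotype values. Live cells were stained at seeding with Hoechst33342, BioTracker Green Microtubule Cytoskeleton Dye, MitoTracker Red and Annexin V Alexa Fluor 680. After compound addition they were imaged on a CQ1 microscope at 37°C and 5% CO2, and CellPathfinder machine-learning gating split them into Hoechst high-intensity objects or normal cells, normal cells into healthy, pyknosed or fragmented nuclei, and pyknosed cells into mitotic or apoptotic.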"}, "U2OS": {"tested_on": "U2OS", "assay": "Multiplex assay against U2OS", "assay_type": "toxicity, cell-based", "settings": "human", "outline": "as §1"}, "[1]": {"settings": "12 h, 1 µM, compound concentration 1 uM"}, "[2]": {"settings": "12 h, 10 µM, compound concentration 10 uM"}, "[3]": {"settings": "24 h, 1 µM, compound concentration 1 uM"}, "[4]": {"settings": "24 h, 10 µM, compound concentration 10 uM"}, "[5]": {"settings": "48 h, 1 µM, compound concentration 1 uM"}, "[6]": {"settings": "48 h, 10 µM, compound concentration 10 uM"}}, "note": "Where “and” joins values, the source holds several entries; their conditions need not be identical. Equal values may be shown once.", "data": [{"smiles": "O=C1NCc2ccc3c(-c4cccc(Cl)c4)c[nH]c3c21", "values": [{"measurement": "Population Apoptotic (%)", "setting": "Fibroblast; [1]", "result": "13.51% and 26.32%"}, {"measurement": "Population Fragmented Nuclei (%)", "setting": "Fibroblast; [1]", "result": "16.45% and 5.58%"}, {"measurement": "Population Healthy Nuclei (%)", "setting": "Fibroblast; [1]", "result": "59.21% and 76.74%"}, {"measurement": "Population Hoechst High Intensity Objects (%)", "setting": "Fibroblast; [1]", "result": 0, "unit": "%"}, {"measurement": "Population Membrane Permeable-Phenotype (%)", "setting": "Fibroblast; [1]", "result": "4.44% and 3.64%"}, {"measurement": "Population Mitochondria Different-Phenotype (%)", "setting": "Fibroblast; [1]", "result": "8.89% and 8.48%"}, {"measurement": "Population Mitotic Cells (%)", "setting": "Fibroblast; [1]", "result": "86.49% and 73.68%"}, {"measurement": "Population Normal (%)", "setting": "Fibroblast; [1]", "result": 100, "unit": "%"}, {"measurement": "Population Pyknosed Nuclei (%)", "setting": "Fibroblast; [1]", "result": "24.34% and 17.67%"}, {"measurement": "Population Tubulin-Different-Phenotype (%)", "setting": "Fibroblast; [1]", "result": "10% and 13.33%"}, {"measurement": "Total Cell Count", "setting": "Fibroblast; [1]", "result": "152 and 215"}, {"measurement": "Population Apoptotic (%)", "setting": "Fibroblast; [2]", "result": "23.21% and 34.92%"}, {"measurement": "Population Fragmented Nuclei (%)", "setting": "Fibroblast; [2]", "result": "9.88% and 1.93%"}, {"measurement": "Population Healthy Nuclei (%)", "setting": "Fibroblast; [2]", "result": "57.56% and 67.63%"}, {"measurement": "Population Hoechst High Intensity Objects (%)", "setting": "Fibroblast; [2]", "result": 0, "unit": "%"}, {"measurement": "Population Membrane Permeable-Phenotype (%)", "setting": "Fibroblast; [2]", "result": "3.03% and 5%"}, {"measurement": "Population Mitochondria Different-Phenotype (%)", "setting": "Fibroblast; [2]", "result": "15.15% and 17.86%"}, {"measurement": "Population Mitotic Cells (%)", "setting": "Fibroblast; [2]", "result": "76.79% and 65.08%"}, {"measurement": "Population Normal (%)", "setting": "Fibroblast; [2]", "result": 100, "unit": "%"}, {"measurement": "Population Pyknosed Nuclei (%)", "setting": "Fibroblast; [2]", "result": "32.56% and 30.43%"}, {"measurement": "Population Tubulin-Different-Phenotype (%)", "setting": "Fibroblast; [2]", "result": "8.08% and 17.14%"}, {"measurement": "Total Cell Count", "setting": "Fibroblast; [2]", "result": "172 and 207"}, {"measurement": "Population Apoptotic (%)", "setting": "Fibroblast; [3]", "result": "18.75% and 20.59%"}, {"measurement": "Population Fragmented Nuclei (%)", "setting": "Fibroblast; [3]", "result": "13.25% and 6.58%"}, {"measurement": "Population Healthy Nuclei (%)", "setting": "Fibroblast; [3]", "result": "65.56% and 79.42%"}, {"measurement": "Population Hoechst High Intensity Objects (%)", "setting": "Fibroblast; [3]", "result": 0, "unit": "%"}, {"measurement": "Population Membrane Permeable-Phenotype (%)", "setting": "Fibroblast; [3]", "result": "7.07% and 4.66%"}, {"measurement": "Population Mitochondria Different-Phenotype (%)", "setting": "Fibroblast; [3]", "result": "10.1% and 5.18%"}, {"measurement": "Population Mitotic Cells (%)", "setting": "Fibroblast; [3]", "result": "81.25% and 79.41%"}, {"measurement": "Population Normal (%)", "setting": "Fibroblast; [3]", "result": 100, "unit": "%"}, {"measurement": "Population Pyknosed Nuclei (%)", "setting": "Fibroblast; [3]", "result": "21.19% and 13.99%"}, {"measurement": "Population Tubulin-Different-Phenotype (%)", "setting": "Fibroblast; [3]", "result": "13.13% and 9.84%"}, {"measurement": "Total Cell Count", "setting": "Fibroblast; [3]", "result": "151 and 243"}, {"measurement": "Population Apoptotic (%)", "setting": "Fibroblast; [4]", "result": "30.77% and 40.54%"}, {"measurement": "Population Fragmented Nuclei (%)", "setting": "Fibroblast; [4]", "result": "11.59% and 4.85%"}, {"measurement": "Population Healthy Nuclei (%)", "setting": "Fibroblast; [4]", "result": "64.63% and 77.18%"}, {"measurement": "Population Hoechst High Intensity Objects (%)", "setting": "Fibroblast; [4]", "result": 0, "unit": "%"}, {"measurement": "Population Membrane Permeable-Phenotype (%)", "setting": "Fibroblast; [4]", "result": 3.77, "unit": "%"}, {"measurement": "Population Mitochondria Different-Phenotype (%)", "setting": "Fibroblast; [4]", "result": "12.26% and 8.81%"}, {"measurement": "Population Mitotic Cells (%)", "setting": "Fibroblast; [4]", "result": "69.23% and 59.46%"}, {"measurement": "Population Normal (%)", "setting": "Fibroblast; [4]", "result": 100, "unit": "%"}, {"measurement": "Population Pyknosed Nuclei (%)", "setting": "Fibroblast; [4]", "result": "23.78% and 17.96%"}, {"measurement": "Population Tubulin-Different-Phenotype (%)", "setting": "Fibroblast; [4]", "result": "9.43% and 8.81%"}, {"measurement": "Total Cell Count", "setting": "Fibroblast; [4]", "result": "164 and 206"}, {"measurement": "Population Apoptotic (%)", "setting": "Fibroblast; [5]", "result": "20.83% and 38.89%"}, {"measurement": "Population Fragmented Nuclei (%)", "setting": "Fibroblast; [5]", "result": "10.71% and 5.78%"}, {"measurement": "Population Healthy Nuclei (%)", "setting": "Fibroblast; [5]", "result": "75% and 86.22%"}, {"measurement": "Population Hoechst High Intensity Objects (%)", "setting": "Fibroblast; [5]", "result": 0, "unit": "%"}, {"measurement": "Population Membrane Permeable-Phenotype (%)", "setting": "Fibroblast; [5]", "result": "4.76% and 5.67%"}, {"measurement": "Population Mitotic Cells (%)", "setting": "Fibroblast; [5]", "result": "79.17% and 61.11%"}, {"measurement": "Population Normal (%)", "setting": "Fibroblast; [5]", "result": 100, "unit": "%"}, {"measurement": "Population Pyknosed Nuclei (%)", "setting": "Fibroblast; [5]", "result": "14.29% and 8%"}, {"measurement": "Population Tubulin-Different-Phenotype (%)", "setting": "Fibroblast; [5]", "result": "7.94% and 9.28%"}, {"measurement": "Total Cell Count", "setting": "Fibroblast; [5]", "result": "168 and 225"}, {"measurement": "Population Apoptotic (%)", "setting": "Fibroblast; [6]", "result": "20% and 60%"}, {"measurement": "Population Fragmented Nuclei (%)", "setting": "Fibroblast; [6]", "result": "11.49% and 4.95%"}, {"measurement": "Population Healthy Nuclei (%)", "setting": "Fibroblast; [6]", "result": "77.01% and 82.67%"}, {"measurement": "Population Hoechst High Intensity Objects (%)", "setting": "Fibroblast; [6]", "result": 0, "unit": "%"}, {"measurement": "Population Membrane Permeable-Phenotype (%)", "setting": "Fibroblast; [6]", "result": "2.24% and 5.99%"}, {"measurement": "Population Mitochondria Different-Phenotype (%)", "setting": "Fibroblast; [6]", "result": "10.45% and 5.99%"}, {"measurement": "Population Mitotic Cells (%)", "setting": "Fibroblast; [6]", "result": "80% and 40%"}, {"measurement": "Population Normal (%)", "setting": "Fibroblast; [6]", "result": 100, "unit": "%"}, {"measurement": "Population Pyknosed Nuclei (%)", "setting": "Fibroblast; [6]", "result": "11.49% and 12.38%"}, {"measurement": "Population Tubulin-Different-Phenotype (%)", "setting": "Fibroblast; [6]", "result": "5.97% and 10.18%"}, {"measurement": "Total Cell Count", "setting": "Fibroblast; [6]", "result": "174 and 202"}, {"measurement": "Population Apoptotic (%)", "setting": "U2OS; [1]", "result": "16.88% and 44.83%"}, {"measurement": "Population Fragmented Nuclei (%)", "setting": "U2OS; [1]", "result": "2.23% and 1.96%"}, {"measurement": "Population Healthy Nuclei (%)", "setting": "U2OS; [1]", "result": "76.32% and 79.08%"}, {"measurement": "Population Hoechst High Intensity Objects (%)", "setting": "U2OS; [1]", "result": 0, "unit": "%"}, {"measurement": "Population Membrane Permeable-Phenotype (%)", "setting": "U2OS; [1]", "result": "1.46% and 3.31%"}, {"measurement": "Population Mitochondria Different-Phenotype (%)", "setting": "U2OS; [1]", "result": "0% and 8.26%"}, {"measurement": "Population Mitotic Cells (%)", "setting": "U2OS; [1]", "result": "83.12% and 55.17%"}, {"measurement": "Population Normal (%)", "setting": "U2OS; [1]", "result": 100, "unit": "%"}, {"measurement": "Population Pyknosed Nuclei (%)", "setting": "U2OS; [1]", "result": "21.45% and 18.95%"}, {"measurement": "Population Tubulin-Different-Phenotype (%)", "setting": "U2OS; [1]", "result": "1.46% and 2.48%"}, {"measurement": "Total Cell Count", "setting": "U2OS; [1]", "result": "359 and 153"}, {"measurement": "Population Apoptotic (%)", "setting": "U2OS; [2]", "result": "31.03% and 23.81%"}, {"measurement": "Population Fragmented Nuclei (%)", "setting": "U2OS; [2]", "result": "0.99% and 2.27%"}, {"measurement": "Population Healthy Nuclei (%)", "setting": "U2OS; [2]", "result": "79.87% and 81.82%"}, {"measurement": "Population Hoechst High Intensity Objects (%)", "setting": "U2OS; [2]", "result": 0, "unit": "%"}, {"measurement": "Population Membrane Permeable-Phenotype (%)", "setting": "U2OS; [2]", "result": "2.89% and 3.7%"}, {"measurement": "Population Mitochondria Different-Phenotype (%)", "setting": "U2OS; [2]", "result": "0% and 15.74%"}, {"measurement": "Population Mitotic Cells (%)", "setting": "U2OS; [2]", "result": "68.97% and 76.19%"}, {"measurement": "Population Normal (%)", "setting": "U2OS; [2]", "result": 100, "unit": "%"}, {"measurement": "Population Pyknosed Nuclei (%)", "setting": "U2OS; [2]", "result": "19.14% and 15.91%"}, {"measurement": "Population Tubulin-Different-Phenotype (%)", "setting": "U2OS; [2]", "result": "2.07% and 0.93%"}, {"measurement": "Total Cell Count", "setting": "U2OS; [2]", "result": "303 and 132"}, {"measurement": "Population Apoptotic (%)", "setting": "U2OS; [3]", "result": "34.38% and 19.64%"}, {"measurement": "Population Fragmented Nuclei (%)", "setting": "U2OS; [3]", "result": "3.92% and 1.72%"}, {"measurement": "Population Healthy Nuclei (%)", "setting": "U2OS; [3]", "result": "66.59% and 66.09%"}, {"measurement": "Population Hoechst High Intensity Objects (%)", "setting": "U2OS; [3]", "result": "0% and 0.57%"}, {"measurement": "Population Membrane Permeable-Phenotype (%)", "setting": "U2OS; [3]", "result": "0.69% and 3.48%"}, {"measurement": "Population Mitochondria Different-Phenotype (%)", "setting": "U2OS; [3]", "result": "0% and 8.7%"}]}]}
